Experimental data taken from ChEMBL document CHEMBL4364256, “Design, synthesis and biological evaluation of antimicrobial diarylimine and -amine compounds targeting the interaction between the bacterial NusB and NusE proteins” (Eur J Med Chem, 2019).
Values after ≈ are worked out from the molar mass of the structure shown. Active and inactive are the calls of the source.

Columns and labels:
Streptococcus pneumoniae = experiment: Antimicrobial activity against Streptococcus pneumoniae ATCC 49619 incubated for 20 hrs by microdilution method; format: functional; conditions: ATCC 49619, 20 h
How it was run: (§1)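 Broth microdilution MIC testing done following CLSI guidelines.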

Staphylococcus aureus [1] = experiment: microbe, parasite or virus in culture; conditions: ATCC 25923, 20 h
Staphylococcus aureus [2] = experiment: microbe, parasite or virus in culture; conditions: ATCC 29213, 20 h
Pseudomonas aeruginosa = experiment: Antimicrobial activity against Pseudomonas aeruginosa ATCC 27853 incubated for 20 hrs by microdilution method; format: functional; conditions: ATCC 27853, 20 h; how it was run: as §1
Acinetobacter baumannii = experiment: Antimicrobial activity against Acinetobacter baumannii ATCC 19606 incubated for 20 hrs by microdilution method; format: functional; conditions: ATCC 19606 = CIP 70.34 = JCM 6841, 20 h; how it was run: as §1
Staphylococcus aureus [3] = experiment: Growth inhibition of Staphylococcus aureus ATCC 25923 at 1/4 times MIC preincubated for 24 hrs followed by replating on agar plate and measured after overnight incubation by time-kill assay; format: functional, organism-based
Enterococcus faecium = experiment: Antimicrobial activity against Enterococcus faecium ATCC 19433 incubated for 20 hrs by microdilution method; format: functional; conditions: ATCC 19433, 20 h; how it was run: as §1
Bacillus subtilis = experiment: Inhibition of N-terminal LgBiT-fused Bacillus subtilis NusB expressed in Escherichia coli BL21(DE3)pLysS interaction with C- terminal SmBiT-fused Bacillus subtilis NusE expressed in Escherichia coli BL21(DE3)pLysS at 100 uM preincubated for 10 mins followed by NusE addition and measured after 10 mins by nano-glo luciferase assay relative to control
How it was run: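 NusB and NusE were mixed 1:1 at 1 µM in PBS, with compound at 100 µM. The read-out was percent inhibition of the NusB-NusE interaction.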

[4] = microbe, parasite or virus in culture; conditions: Enterobacter cloacae, ATCC 13047, 20 h
Staphylococcus aureus [5] = experiment: Bacteriostatic activity against Staphylococcus aureus ATCC 25923 at 1 to 4 times MIC preincubated for up to 24 hrs followed by replating on agar plate measured after overnight incubation by time-kill assay; format: functional, organism-based
Bacteria = experiment: Binding affinity to bacterial NusB assessed as change in chiral structure at 2 ug/ml by circular dichroism spectroscopic analysis
How it was run: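 Circular dichroism spectra were recorded on NusB at 2.0 µg/mL in neutral phosphate buffer, alone and after mixing with compound at a 1:1 ratio. Binding was read as a change in the spectrum.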

[6] = Therapeutic index, ratio of CC50 for human A549 cells to 1/2 times MIC for Staphylococcus aureus ATCC 25923; format: toxicity; conditions: read-out: TI
Staphylococcus aureus [7] = experiment: Antimicrobial activity against Staphylococcus aureus HA W231 ST45 incubated for 20 hrs by microdilution method; format: functional; conditions: HA W231 ST45, 20 h
How it was run: (§2)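 MIC determined by microdilution following Clinical & Laboratory Standards Institute (CLSI) guidelines, read in µg/mL, against a panel of hospital- and community-acquired MRSA strains.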

Staphylococcus aureus [8] = experiment: Antimicrobial activity against Staphylococcus aureus ATCC BAA43 incubated for 20 hrs by microdilution method; format: functional; conditions: ATCC BAA43, 20 h; how it was run: as §2
Staphylococcus aureus [9] = experiment: Antimicrobial activity against Staphylococcus aureus ATCC BAA44 incubated for 20 hrs by microdilution method; format: functional; conditions: ATCC BAA44, 20 h; how it was run: as §2
[10] = Cytotoxicity against human A549 cells assessed as reduction in cell viability after 48 to 72 hrs by MTT assay; format: cell-based
Staphylococcus aureus [11] = experiment: Antimicrobial activity against CA-methicillin-resistant Staphylococcus aureus W46 ST59 incubated for 20 hrs by microdilution method; conditions: W46 ST59, 20 h
Staphylococcus aureus [12] = experiment: Antimicrobial activity against CA-methicillin-resistant Staphylococcus aureus W45 ST59 incubated for 20 hrs by microdilution method; conditions: W45 ST59, 20 h
Staphylococcus aureus [13] = experiment: Antimicrobial activity against CA-methicillin-resistant Staphylococcus aureus W47 ST30 incubated for 20 hrs by microdilution method; format: functional; conditions: W47 ST30, 20 h; how it was run: as §2
[14] = Therapeutic index, ratio of CC50 for human HaCaT cells to 1/2 times MIC for Staphylococcus aureus ATCC 25923; format: toxicity; conditions: read-out: TI
Staphylococcus aureus [15] = experiment: Antimicrobial activity against Staphylococcus aureus USA300/ST8 incubated for 20 hrs by microdilution method; conditions: USA300 ST8, 20 h
[16] = test system: Staphylococcus epidermidis; experiment: Antimicrobial activity against Staphylococcus epidermidis ATCC 12228 incubated for 20 hrs by microdilution method; format: functional; conditions: ATCC 12228, 20 h; how it was run: as §1
Erythrocyte = experiment: Hemolytic activity against human erythrocytes at 0.1 to 10 ug/ml incubated for 45 mins; format: ADME, cell-based; conditions: 0.75 h
How it was run: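 Hemolysis was tested on human blood cells with compound at 0.1, 1 and 10 µg/mL, judged against a nonhemolytic cut-off value.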

Staphylococcus aureus [17] = experiment: Bacteriostatic activity against Staphylococcus aureus ATCC 25923 at 1/4 to 1 times MIC preincubated for up to 24 hrs followed by replating on agar plate and measured after overnight incubation by time-kill assay; format: functional, organism-based
Streptococcus pyogenes = experiment: Antimicrobial activity against Streptococcus pyogenes ATCC 19615 incubated for 20 hrs by microdilution method; format: functional; conditions: ATCC 19615, 20 h; how it was run: as §1
Staphylococcus aureus [18] = experiment: Antimicrobial activity against CA-methicillin-resistant Staphylococcus aureus W4 ST338 incubated for 20 hrs by microdilution method; format: functional; conditions: W4 ST338, 20 h; how it was run: as §2
[19] = Apparent permeability across apical to basolateral side in human Caco2 cells by LC-MS/MS analysis; format: ADME, cell-based; conditions: Caco-2
Staphylococcus aureus [20] = experiment: Antimicrobial activity against Staphylococcus aureus ST239 incubated for 20 hrs by microdilution method; format: functional; conditions: CN79, 20 h; how it was run: as §2
Streptococcus agalactiae = experiment: Antimicrobial activity against Streptococcus agalactiae ATCC 12386 incubated for 20 hrs by microdilution method; format: functional; conditions: ATCC 12386, 20 h; how it was run: as §1
Staphylococcus aureus [21] = experiment: Bactericidal activity against Staphylococcus aureus ATCC 25923 at 4 times MIC preincubated for up to 24 hrs followed by replating on agar plate and measured after overnight incubation by time-kill; format: functional, organism-based
[22] = Cytotoxicity against human HaCaT cells assessed as reduction in cell viability after 48 to 72 hrs by MTT assay; format: cell-based
Staphylococcus aureus [23] = experiment: Antimicrobial activity against CA-methicillin-resistant Staphylococcus aureus W48 ST217 incubated for 20 hrs by microdilution method; conditions: W48 ST217, 20 h
[24] = Antimicrobial activity against Staphylococcus saprophyticus ATCC 15305 incubated for 20 hrs by microdilution method; format: functional, Staphylococcus saprophyticus subsp. saprophyticus; conditions: ATCC 15305, 20 h; how it was run: as §1
Staphylococcus aureus [25] = experiment: Antimicrobial activity against Staphylococcus aureus ST22 11B086169 incubated for 20 hrs by microdilution method; format: functional; conditions: ST22 11B086169, 20 h; how it was run: as §2
Staphylococcus aureus [26] = experiment: Antimicrobial activity against Staphylococcus aureus HA W235 ST5 incubated for 20 hrs by microdilution method; format: functional; conditions: HA W235 ST5, 20 h; how it was run: as §2
[27] = test system: Enterococcus casseliflavus; experiment: Antimicrobial activity against Enterococcus casseliflavus ATCC 25788 incubated for 20 hrs by microdilution method; format: functional; conditions: ATCC 25788, 20 h; how it was run: as §1

Row | SMILES | MIC (Streptococcus pneumoniae) [mg/L] | MIC (Staphylococcus aureus [1]) [mg/L] | MIC (Staphylococcus aureus [2]) [mg/L] | MIC (Pseudomonas aeruginosa) [mg/L] | MIC (Acinetobacter baumannii) [mg/L] | MIC (Enterococcus faecium) [mg/L] | inhibition (Bacillus subtilis) [%] | MIC [4] [mg/L] | selectivity ratio [6] | MIC (Staphylococcus aureus [7]) [mg/L] | MIC (Staphylococcus aureus [8]) [mg/L] | MIC (Staphylococcus aureus [9]) [mg/L] | CC50 [10] [µM] | MIC (Staphylococcus aureus [11]) [mg/L] | MIC (Staphylococcus aureus [12]) [mg/L] | MIC (Staphylococcus aureus [13]) [mg/L] | selectivity ratio [14] | MIC (Staphylococcus aureus [15]) [mg/L] | MIC [16] [mg/L] | MIC (Streptococcus pyogenes) [mg/L] | also measured
1 | C#Cc1cccc(/N=C/c2cc([N+](=O)[O-])ccc2O)c1 | 16 (≈ 60.1 µM) | 8 (≈ 30 µM) | 16 (≈ 60.1 µM) | > 256 | 64 (≈ 240 µM) | > 256 | 85.3 | > 256 |  |  |  |  |  |  |  |  |  |  |  |  | growth inhibition (GI) (Staphylococcus aureus [3]): Active; Activity (Staphylococcus aureus [5]): Active
2 | CC(C)(C)c1ccccc1/N=C/c1cc([N+](=O)[O-])ccc1O | 64 (≈ 215 µM) | 4 (≈ 13.4 µM) | 16 (≈ 53.6 µM) | > 256 | > 256 | > 256 | 16.8 | > 256 |  |  |  |  |  |  |  |  |  |  |  |  | Activity (Bacteria): Active
3 | O=[N+]([O-])c1ccc(O)c(CNc2ccccc2Cl)c1 | 8 (≈ 28.7 µM) | 2 (≈ 7.18 µM) | 2 (≈ 7.18 µM) | > 256 | 128 (≈ 459 µM) | 32 (≈ 115 µM) | 31 | 256 (≈ 919 µM) | 6 | 4 (≈ 14.4 µM) | 2 (≈ 7.18 µM) | 8 (≈ 28.7 µM) | 22.5 | 4 (≈ 14.4 µM) | 8 (≈ 28.7 µM) | 4 (≈ 14.4 µM) | 6 | 4 (≈ 14.4 µM) | 8 (≈ 28.7 µM) | 16 (≈ 57.4 µM) | Activity (Erythrocyte): Non-Toxic; Activity (Staphylococcus aureus [17]): Active; MIC (Staphylococcus aureus [18]): 4 mg/L (≈ 14.4 µM); Papp A→B [19]: 161 nm/s; MIC (Staphylococcus aureus [20]): 8 mg/L (≈ 28.7 µM); MIC (Streptococcus agalactiae): 32 mg/L (≈ 115 µM); Activity (Staphylococcus aureus [21]): Active; CC50 [22]: 20.1 µM; MIC (Staphylococcus aureus [23]): 4 mg/L (≈ 14.4 µM); MIC [24]: 8 mg/L (≈ 28.7 µM); MIC (Staphylococcus aureus [25]): 4 mg/L (≈ 14.4 µM); MIC (Staphylococcus aureus [26]): 4 mg/L (≈ 14.4 µM); MIC [27]: 32 mg/L (≈ 115 µM)
4 | CC(C)(C)c1ccc(NCc2cc([N+](=O)[O-])ccc2O)cc1 | 4 to 8 (≈ 13.3 to 26.6 µM) | 2 (≈ 6.66 µM) | 4 (≈ 13.3 µM) | > 256 | > 256 | > 256 | 10.8 | > 256 | 11 | 4 (≈ 13.3 µM) | 4 (≈ 13.3 µM) | 4 (≈ 13.3 µM) | 37.2 | 4 (≈ 13.3 µM) | 4 (≈ 13.3 µM) | 4 (≈ 13.3 µM) | 12 | 4 (≈ 13.3 µM) | 4 (≈ 13.3 µM) | 16 (≈ 53.3 µM) | MIC (Staphylococcus aureus [18]): 4 mg/L (≈ 13.3 µM); MIC (Staphylococcus aureus [20]): 4 mg/L (≈ 13.3 µM); MIC (Streptococcus agalactiae): 16 mg/L (≈ 53.3 µM); CC50 [22]: 38.9 µM; MIC (Staphylococcus aureus [23]): 8 mg/L (≈ 26.6 µM); MIC [24]: 8 mg/L (≈ 26.6 µM); MIC (Staphylococcus aureus [25]): 4 mg/L (≈ 13.3 µM); MIC (Staphylococcus aureus [26]): 4 mg/L (≈ 13.3 µM); MIC [27]: 32 mg/L (≈ 107 µM)
5 | O=[N+]([O-])c1ccc(O)c(CNc2ccccc2C(F)(F)F)c1 | 8 (≈ 25.6 µM) | 2 (≈ 6.41 µM) | 2 (≈ 6.41 µM) | > 256 | 128 (≈ 410 µM) | 8 (≈ 25.6 µM) | 61.5 | 256 (≈ 820 µM) | 6 | 4 (≈ 12.8 µM) | 4 (≈ 12.8 µM) | 4 (≈ 12.8 µM) | 20 | 2 (≈ 6.41 µM) | 4 (≈ 12.8 µM) | 4 (≈ 12.8 µM) | 6 | 2 (≈ 6.41 µM) | 2 (≈ 6.41 µM) | 16 (≈ 51.2 µM) | MIC (Staphylococcus aureus [18]): 2 mg/L (≈ 6.41 µM); MIC (Staphylococcus aureus [20]): 4 mg/L (≈ 12.8 µM); MIC (Streptococcus agalactiae): 16 mg/L (≈ 51.2 µM); CC50 [22]: 18.3 µM; MIC (Staphylococcus aureus [23]): 2 mg/L (≈ 6.41 µM); MIC [24]: 4 mg/L (≈ 12.8 µM); MIC (Staphylococcus aureus [25]): 4 mg/L (≈ 12.8 µM); MIC (Staphylococcus aureus [26]): 2 mg/L (≈ 6.41 µM); MIC [27]: 64 mg/L (≈ 205 µM)
